Laboratory results published in publication PMC4441290 (International Journal of Oncology, 2015).
Marks after values point to notes of the source that are not given here.

Experiments:
[1] = test system: MCF-7 human breast carcinoma cells; assay: Cell proliferation assay; format: cell-based; conditions: 72-h exposure, 100–1,500 nM
Outline: (§1)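 Cells seeded at 2.5×10^3 per 200 μl in complete DMEM (10% FBS, 2 mM glutamine), attached overnight. They were then exposed to peptide (100–1,500 nM) or vehicle for 72 h at 37°C, 5% CO2. MTT was added for 4 h, the product dissolved in DMSO, and absorbance read at 570 nm. Untreated control OD was set as 100% viability. Results came from at least three independent experiments, mean ± SEM.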

[2] = test system: F3II mouse mammary carcinoma cells; assay: Cell proliferation assay; format: cell-based; conditions: 72 h, concentration-dependent
Outline: as §1

[3] = test system: MDA-MB-231 cells; assay: Clonogenic; format: cell-based, human; conditions: read-out: IC50 colony formation; MDA-MB-231, 7 days
Outline: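 MDA-MB-231 cells were grown in complete medium containing peptide (100–1,500 nM), with medium plus peptide renewed after 72 h. Colonies of >50 cells were counted 7 days after seeding. IC50 was derived by linear regression of the concentration–inhibition plot. Data are from at least three independent experiments, mean ± SEM.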

[4] = test system: HMVEC-L human microvascular endothelial cells; assay: Endothelial cell morphogenesis; format: cell-based; conditions: 100 nM, 24 h
[5] = test system: MDA-MB-231 xenografts; assay: MDA-MB-231 xenograft tumour progression; format: in vivo, BALB/c athymic mice; conditions: 0.3 μg/kg i.v. thrice weekly
Outline: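 Athymic BALB/c nude females were injected s.c. with 5×10^6 MDA-MB-231 cells in 300 μl of DMEM:Matrigel (1:1). From day 14, at tumours of ~50 mm3, mice received 0.3 μg/kg i.v. thrice weekly against a saline vehicle. Caliper volumes were calculated as 0.52 × width² × length. Growth rate is the slope of the linear regression of volume over time, mean ± SD.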

[6] = test system: F3II mammary tumours; assay: F3II subcutaneous tumour progression and spontaneous lung metastases; format: in vivo, BALB/c mice
Outline: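 Syngeneic female BALB/c mice were injected s.c. with 2×10^5 F3II cells. Dosing started 7 days later, at tumours of ~50 mm3, with 0.3 μg/kg i.v. thrice weekly against a saline vehicle. Caliper volumes were calculated as 0.52 × width² × length. Mice were necropsied on day 50, and Bouin-fixed lungs were scored for macroscopic nodules under a dissecting microscope. Data are mean ± SD.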

[7] = test system: F3II cells injected into the tail vein; assay: Experimental lung metastases assay; format: in vivo, BALB/c mice; conditions: 0.3 μg/kg i.v., two doses (time zero and 24 h), day 21
Outline: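 Female 8-week-old SPF BALB/c mice received 2×10^5 F3II cells in DMEM via the tail vein. Peptide at 0.3 μg/kg was given i.v. twice: at time zero and 24 h after cell injection. On day 21, lungs were excised, weighed, fixed in Bouin's solution and photographed, and lung nodules were counted.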

[8] = Acute toxicology study; format: in vivo, Wistar rats; conditions: for ALT / AST / Creatinine / Direct bilirubin / Fibrinogen / GGT / Glucose / Hematocrit / RBC / Total protein / WBC / Weight: 72 h, mean ± SD
[9] = molecular target: human V2r; conditions: cited from earlier work; for Ki: human V2r ref 5
[10] = test system: VWF; conditions: after i.v. injection ref 4; cited from earlier work
[11] = test system: MDA-MB-231 human breast carcinoma cells; assay: Cell proliferation assay; format: cell-based; conditions: MDA-MB-231, tolvaptan 1,500 nM plus [V^4Q^5]dDAVP 1,500 nM
Outline: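 MDA-MB-231 cells were seeded at 2.5×10^3 per 200 μl in complete DMEM and attached overnight. They were then given 1,500 nM test peptide alone or with the competitive V2r antagonist tolvaptan (1,500 nM) for 72 h. MTT was added for 4 h, DMSO used to solubilise, and absorbance read at 570 nm. Untreated control was set as 100%. There were at least three independent experiments, mean ± SEM.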

NC(=O)CC[C@@H]1NC(=O)[C@H](Cc2ccccc2)NC(=O)[C@H](Cc2ccc(O)cc2)NC(=O)CCSSC[C@@H](C(=O)N2CCC[C@H]2C(=O)N[C@H](CCCN=C(N)N)C(=O)NCC(N)=O)NC(=O)[C@H](CC(N)=O)NC1=O [dDAVP, 1-deamino-8-D-arginine vasopressin]
effect on proliferation in MCF-7 cell cultures [1]: mild reduction of proliferation
cytostatic effect on F3II cells [2]: mild cytostatic effect
IC50 [3]: 1440 nM
capillary-like tube formation [4]: did not displayed any significant effects
reduction in the number of blood vessels (intratumoural vascular density) [5]: 30%
tumour growth rate ([5]; mean ± SD, control 7.44±0.66): 5.72±0.72 mm^3/day
spontaneous lung metastases ([6]; 0.3 μg/kg i.v. thrice weekly for 6 weeks, day 50): not significant
final tumour volume ([6]; 0.3 μg/kg i.v. thrice weekly, mean ± SD, P>0.05, control 1822.3±1185): 1574.8±466.1 mm^3
reduction of the number of lung nodules [7]: 32%
ALT ([8]; 1 μg/kg single i.v.): 22.8±3.4 IU/l
AST ([8]; 1 μg/kg single i.v.): 36.6±11.6 IU/l
Creatinine ([8]; 1 μg/kg single i.v.): 0.70 ± 0.16 mg/mL
Direct bilirubin ([8]; 1 μg/kg single i.v.): 0.13 ± 0.04 mg/dL
Fibrinogen ([8]; 1 μg/kg single i.v.): 221.0 ± 67.8 mg/dL
GGT ([8]; 1 μg/kg single i.v.): 2.8±0.8 IU/l
Glucose ([8]; 1 μg/kg single i.v.): 207.0±25.7 ^d mg/dl
Hematocrit ([8]; 1 μg/kg single i.v.): 40.4±2.3%
RBC ([8]; 1 μg/kg single i.v.): 5.2±0.3 10^6/ml
Total protein ([8]; 1 μg/kg single i.v.): 6.6 ± 0.8 g/dL
WBC ([8]; 1 μg/kg single i.v.): 4.8±0.3 10^3/ml
Weight ([8]; 1 μg/kg single i.v.): 234.2 ± 8.1 g
ALT ([8]; 10 μg/kg single i.v.): 22.6±3.4 IU/l
AST ([8]; 10 μg/kg single i.v.): 30.0±5.6 IU/l
Creatinine ([8]; 10 μg/kg single i.v.): 0.65 ± 0.08 mg/mL
Direct bilirubin ([8]; 10 μg/kg single i.v.): 0.14±0.02 ^d mg/dl
Fibrinogen ([8]; 10 μg/kg single i.v.): 226.7 ± 48.4 mg/dL
GGT ([8]; 10 μg/kg single i.v.): 2.6±0.9 IU/l
Glucose ([8]; 10 μg/kg single i.v.): 218.8±20.0 ^d mg/dl
Hematocrit ([8]; 10 μg/kg single i.v.): 40.5±2.7%
RBC ([8]; 10 μg/kg single i.v.): 5.5±0.3 10^6/ml
Total protein ([8]; 10 μg/kg single i.v.): 6.9 ± 0.5 g/dL
WBC ([8]; 10 μg/kg single i.v.): 4.4±0.5 10^3/ml
Weight ([8]; 10 μg/kg single i.v.): 240.3 ± 9.4 g
ALT ([8]; 100 μg/kg single i.v.): 21.3±2.1 IU/l
AST ([8]; 100 μg/kg single i.v.): 47.5±17.8 IU/l
Creatinine ([8]; 100 μg/kg single i.v.): 0.70 ± 0.09 mg/mL
Direct bilirubin ([8]; 100 μg/kg single i.v.): 0.17±0.03 ^d mg/dl
Fibrinogen ([8]; 100 μg/kg single i.v.): 243.0 ± 63.1 mg/dL
GGT ([8]; 100 μg/kg single i.v.): 3.0±1.2 IU/l
Glucose ([8]; 100 μg/kg single i.v.): 230.7±12.1 ^d mg/dl
Hematocrit ([8]; 100 μg/kg single i.v.): 41.8±3.4%
RBC ([8]; 100 μg/kg single i.v.): 5.7±0.3 10^6/ml
Total protein ([8]; 100 μg/kg single i.v.): 7.0 ± 0.5 g/dL
WBC ([8]; 100 μg/kg single i.v.): 4.1±0.7 10^3/ml
Weight ([8]; 100 μg/kg single i.v.): 241.8 ± 16.8 g
safety profile ([8]; reference standard, single i.v. 1, 10 or 100 μg/kg): consistent with previous observations
Ki [9]: 23.3 nM
time of peak levels of VWF release [10]: 60 to 90 min

4-valine-dDAVP
affinity for the human V2r relative to dDAVP ([9]; higher affinity than dDAVP ref 5): 10 fold
Ki [9]: 2.2 nM

Cc1ccccc1C(=O)Nc1ccc(C(=O)N2CCCC(O)c3cc(Cl)ccc32)c(C)c1 (stereo not drawn) [tolvaptan]
blockade of growth-modulating activity of [V^4Q^5]dDAVP [11]: completely abolished
